Results from ChEMBL document CHEMBL4382247, “A novel series of napabucasin derivatives as orally active inhibitors of signal transducer and activator of transcription 3 (STAT3)” (Eur J Med Chem, 2019).
Converted amounts (≈) assume the structure as drawn. The source made the active and inactive calls. The rule behind the calls is not given here.

Legend:
[1] = Toxicity in BALB/c mouse implanted with mouse CT26 cells assessed as effect on lung morphology by measuring cell inflammation at 50 mg/kg, po administered once daily by H and E staining based histopathological analysis; format: organism-based; details: in vivo
Procedure, shortened: (§1)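 CT-26 subcutaneous flank tumour model in male BALB/c mice, five per group, dosed orally at 50mg/kg daily in 5% NMP/95% PEG 400 versus vehicle. After treatment, heart, liver, spleen, lung and kidney collected, sectioned and stained with H&E for histological examination.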

HepG2 [2] = experiment: Decrease in total STAT3 expression in human HepG2 cells at 400 nM after 24 hrs by DAPI staining based immunofluorescence microscopic analysis; format: ADME, cell-based; details: hepg2, 24 h, 0.4 µM
Procedure, shortened: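 HepG2 cells treated 24 h, stained with the same anti-total STAT3 antibody as the blots, nuclei counterstained with DAPI. Imaged on an inverted microscope with a 20× objective.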

U-251 [3] = experiment: Antiproliferative activity against human U251 cells after 72 hrs by MTT assay; format: functional, cell-based; details: U-251, 72 h
Procedure, shortened: (§2)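 Cells seeded at 5 × 10^3 per well and cultured 24 h before compound addition at varied concentrations, then grown a further 72 h; 0.5% DMSO as solvent control. MTT (5mg/ml solution) added for 4 h, formazan dissolved in DMSO, absorbance read at 570nm. Each treatment in triplicate; Mean ± SD.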

[4] = Toxicity in BALB/c mouse implanted with mouse CT26 cells assessed as effect on spleen morphology by measuring edema at 50 mg/kg, po administered once daily by H and E staining based histopathological analysis; format: organism-based; details: in vivo; procedure, shortened: as §1
HT-29 = experiment: Antiproliferative activity against human HT-29 cells after 72 hrs by MTT assay; format: functional, cell-based; details: HT-29, 72 h; procedure, shortened: as §2
CT26 = experiment: Antitumor activity against mouse CT26 cells implanted in BALB/c mouse assessed as tumor growth inhibition at 50 mg/kg, po administered once daily measured every 3 days relative to control; format: functional; details: 72 h, read-out: TGI
Procedure, shortened: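 Male BALB/c mice, 6 weeks old, given 1 × 10^6 CT-26 cells subcutaneously in the right flank. At about 70 mm3 tumour volume, randomized into groups of five and dosed orally once daily with 50mg/kg or vehicle (5% NMP in PEG 400). Tumours measured by caliper every 3 days, V = ab^2/2. Tumours weighed at sacrifice. TGI computed from mean tumour weights. T/C computed as mean RTV (Vt/V0) treated over control.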

U-251 [5] = experiment: Potency index, ratio of napabucasin IC50 to test compound IC50 for human U251 cells; format: functional
[6] = Hepatotoxicity in BALB/c mouse implanted with mouse CT26 cells assessed as effect on liver morphology by measuring cell inflammation at 50 mg/kg, po administered once daily by H and E staining based histopathological analysis; format: toxicity, organism-based; details: in vivo; procedure, shortened: as §1
[7] = Toxicity in BALB/c mouse implanted with mouse CT26 cells assessed as effect on lung morphology by measuring necrosis at 50 mg/kg, po administered once daily by H and E staining based histopathological analysis; format: organism-based; details: in vivo; procedure, shortened: as §1
[8] = Aqueous solubility of the compound in water at 2 mg after 24 hrs by HPLC analysis; format: physicochemical
Procedure, shortened: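 Aqueous solubility measured by HPLC against calibration standards at 15–125 µg/mL. Values are the mean of at least three determinations ± SD.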

[9] = biological target: T1, Signal transducer and activator of transcription 3 (Homo sapiens, UniProt P40763); experiment: Inhibition of STAT3 phosphorylation at Y705 residue in human HepG2 cells at 400 nM after 24 hrs by Western blot analysis; format: cell-based
T1 sequence (P40763 whole entry): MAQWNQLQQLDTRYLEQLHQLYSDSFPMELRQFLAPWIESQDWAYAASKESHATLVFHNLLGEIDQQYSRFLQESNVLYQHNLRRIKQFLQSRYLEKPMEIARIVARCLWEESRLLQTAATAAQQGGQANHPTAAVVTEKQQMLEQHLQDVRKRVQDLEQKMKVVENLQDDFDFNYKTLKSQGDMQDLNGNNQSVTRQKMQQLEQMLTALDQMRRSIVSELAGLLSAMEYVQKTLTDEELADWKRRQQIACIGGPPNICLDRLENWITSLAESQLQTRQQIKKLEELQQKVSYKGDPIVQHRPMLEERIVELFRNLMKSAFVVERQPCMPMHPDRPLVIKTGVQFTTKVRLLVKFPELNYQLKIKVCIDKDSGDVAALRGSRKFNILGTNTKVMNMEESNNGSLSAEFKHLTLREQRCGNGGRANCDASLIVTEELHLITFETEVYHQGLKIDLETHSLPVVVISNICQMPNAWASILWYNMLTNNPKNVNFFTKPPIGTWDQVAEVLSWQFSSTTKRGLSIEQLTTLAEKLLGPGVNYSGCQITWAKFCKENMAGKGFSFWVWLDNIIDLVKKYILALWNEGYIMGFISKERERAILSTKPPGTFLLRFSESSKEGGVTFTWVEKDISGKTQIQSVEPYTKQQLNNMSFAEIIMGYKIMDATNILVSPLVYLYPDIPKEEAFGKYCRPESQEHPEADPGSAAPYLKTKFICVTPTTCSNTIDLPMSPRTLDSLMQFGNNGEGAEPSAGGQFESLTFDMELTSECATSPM
Procedure, shortened: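 Cells treated 24 and 48 h. Lysed in RIPA with protease inhibitors, protein quantified by BCA, equal amounts run on 10% SDS-PAGE and transferred to PVDF. Blocked in 5% milk, probed overnight at 4 °C with anti-total STAT3, anti-p-STAT3 (Tyr705) and GAPDH antibodies. ECL detection.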

[10] = Hepatotoxicity in BALB/c mouse implanted with mouse CT26 cells assessed as effect on liver morphology by measuring edema at 50 mg/kg, po administered once daily by H and E staining based histopathological analysis; format: toxicity, organism-based; details: in vivo; procedure, shortened: as §1
HepG2 [11] = experiment: Antiproliferative activity against human HepG2 cells after 72 hrs by MTT assay; format: functional, cell-based; details: HepG2, 72 h; procedure, shortened: as §2
[12] = biological target: T1, Signal transducer and activator of transcription 3; experiment: Inhibition of STAT3 phosphorylation at Y705 residue in human U251 cells at 200 nM after 24 to 48 hrs by sandwich-ELISA; format: cell-based
Procedure, shortened: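 Cells treated 24 or 48 h. Whole-cell lysates made in lysis buffer with protease inhibitor cocktail. Total STAT3 and p-STAT3 Y705 measured by sandwich ELISA. Three repeats; groups compared with control by paired t-test; means ± S.D.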

[13] = Toxicity in BALB/c mouse implanted with mouse CT26 cells assessed as effect on kidney morphology by measuring cell inflammation at 50 mg/kg, po administered once daily by H and E staining based histopathological analysis; format: organism-based; details: in vivo; procedure, shortened: as §1

- IC50 (U-251 [3]): 220 nM
- IC50 (HT-29): 70 nM
- solubility at 24 h [8]: 201 µM (≈ 70.8 µg/mL)
- inhibition [9]: Active
- IC50 (HepG2 [11]): 490 nM
- inhibition [12]: Active
Compound: O=C(NCCN1CCCCC1)c1cc2c(o1)C(=O)c1ccccc1C2=O
- Activity [1]: Non-Toxic
- Activity (HepG2 [2]): Toxic
- Activity [4]: Non-Toxic
- inhibition in vivo at 50 mg/kg (CT26): 63%
- Ratio IC50 (U-251 [5]): >10
- Activity [6]: Non-Toxic
- Activity [7]: Non-Toxic
- Activity [10]: Non-Toxic
- Activity [13]: Non-Toxic
